Legend:
[1] = test system: Human immunodeficiency virus 1; assay: Antiviral activity against HIV1 isolate 058 harboring reverse transcriptase M41L/D67N/K70R/L210W/T215F/K219Q mutant gene by phenosense assay relative to wild type; format: functional
Procedure, shortened: (§1)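 Recombinant-virus PhenoSense HIV assay run on a panel of 30 NRTI-resistant HIV-1 mutants and two wild-type viruses. Each virus is tested across increasing drug concentrations to give an inhibition curve and EC50. Fold change is the test recombinant EC50 divided by the EC50 of the drug-sensitive wild-type reference virus.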

[2] = test system: Human immunodeficiency virus 1; assay: Antiviral activity against HIV1 isolate 211 harboring reverse transcriptase D67N/K70R/T215F/K219E/M184V mutant gene by phenosense assay relative to wild type; format: functional
Procedure, shortened: (§2)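 PhenoSense HIV recombinant virus assay: patient-derived HIV-1 with major NRTI resistance mutations tested against increasing drug concentrations to give inhibition curves. EC50 is the concentration giving 50% inhibition. Fold change is the test recombinant EC50 divided by the EC50 of a drug-sensitive wild-type reference virus. Panel of 30 NRTI-resistant isolates plus two wild-type viruses.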

[3] = test system: Human immunodeficiency virus 1; assay: Antiviral activity against HIV1 isolate 157 harboring reverse transcriptase L74V/M184V mutant gene by phenosense assay relative to wild type; format: functional; procedure, shortened: as §1
[4] = test system: Human immunodeficiency virus 1; assay: Antiviral activity against HIV1 isolate 061 harboring reverse transcriptase M41L/D67N/K70R/M184V/L210W/T215Y/K219E mutant gene by phenosense assay; format: functional, organism-based; conditions: Human immunodeficiency virus 1, isolate 061; procedure, shortened: as §1
[5] = test system: Human immunodeficiency virus 1; assay: Antiviral activity against HIV1 isolate 188 harboring reverse transcriptase T215Y/M184V mutant gene by phenosense assay relative to wild type; format: functional; procedure, shortened: as §1
[6] = test system: Human immunodeficiency virus 1; assay: Antiviral activity against HIV1 isolate 174 harboring reverse transcriptase M184V mutant gene obtained as site-directed mutant of NL4-3 by phenosense assay; format: functional, organism-based; conditions: Human immunodeficiency virus 1, isolate 174; procedure, shortened: as §1
[7] = test system: Human immunodeficiency virus 1; assay: Antiviral activity against HIV1 isolate 160 harboring reverse transcriptase S68G/V75(I/T)/F77L/Y115F/F116Y /Q151M mutant gene by phenosense assay relative to wild type; format: functional; procedure, shortened: as §1
[8] = test system: Human immunodeficiency virus 1; assay: Antiviral activity against HIV1 isolate 060 harboring reverse transcriptase M41L/D67N/K70R/L210W/T215Y/K219E mutant gene by phenosense assay; format: functional, organism-based; conditions: Human immunodeficiency virus 1, isolate 060; procedure, shortened: as §1
[9] = test system: Human immunodeficiency virus 1; assay: Antiviral activity against HIV1 isolate 215 harboring reverse transcriptase D67N/K70E mutant gene by phenosense assay relative to wild type; format: functional; procedure, shortened: as §2
[10] = test system: Human immunodeficiency virus 1; assay: Antiviral activity against HIV1 isolate 066 harboring reverse transcriptase 184V mutant gene by phenosense assay relative to wild type; format: functional; procedure, shortened: as §1
[11] = test system: Human immunodeficiency virus 1; assay: Antiviral activity against HIV1 isolate 185 harboring reverse transcriptase T215Y mutant gene by phenosense assay relative to wild type; format: functional; procedure, shortened: as §1
[12] = test system: Human immunodeficiency virus 1; assay: Antiviral activity against HIV1 isolate 069 harboring reverse transcriptase D67E/T69SSG/V75M/M184V/L210W/T215Y mutant gene by phenosense assay; format: functional, organism-based; conditions: Human immunodeficiency virus 1, isolate 069; procedure, shortened: as §1
[13] = test system: Human immunodeficiency virus 1; assay: Antiviral activity against HIV1 isolate 192 harboring reverse transcriptase M41L/T215Y mutant gene by phenosense assay; format: functional, organism-based; conditions: Human immunodeficiency virus 1, isolate 192; procedure, shortened: as §1
[14] = test system: Human immunodeficiency virus 1; assay: Antiviral activity against HIV1 isolate 217 harboring reverse transcriptase D67N/K70E/M184V mutant gene by phenosense assay relative to wild type; format: functional; procedure, shortened: as §2
[15] = test system: Human immunodeficiency virus 1; assay: Antiviral activity against HIV1 isolate 201 harboring reverse transcriptase M41L/L210W/T215Y mutant gene by phenosense assay relative to wild type; format: functional; procedure, shortened: as §2
[16] = test system: Human immunodeficiency virus 1; assay: Antiviral activity against HIV1 isolate 215 harboring reverse transcriptase D67N/K70E mutant gene by phenosense assay; format: functional, organism-based; conditions: Human immunodeficiency virus 1, isolate 215; procedure, shortened: as §2
[17] = test system: Human immunodeficiency virus 1; assay: Antiviral activity against HIV1 isolate 206 harboring reverse transcriptase D67N/K70R mutant gene by phenosense assay; format: functional, organism-based; conditions: Human immunodeficiency virus 1, isolate 206; procedure, shortened: as §2
[18] = test system: Human immunodeficiency virus 1; assay: Antiviral activity against HIV1 isolate 162 harboring reverse transcriptase A62V/V75I/F77L/Y115F/F116Y/Q151M/M184V mutant gene by phenosense assay relative to wild type; format: functional; procedure, shortened: as §1
[19] = test system: Human immunodeficiency virus 1; assay: Antiviral activity against HIV1 isolate 220 harboring reverse transcriptase K70E/M184V mutant gene by phenosense assay relative to wild type; format: functional; procedure, shortened: as §2
[20] = test system: Human immunodeficiency virus 1; assay: Antiviral activity against HIV1 isolate 070 harboring reverse transcriptase 65R/S68G mutant gene by phenosense assay relative to wild type; format: functional; procedure, shortened: as §1
[21] = test system: Human immunodeficiency virus 1; assay: Antiviral activity against HIV1 isolate 070 harboring reverse transcriptase 65R/S68G mutant gene by phenosense assay; format: functional, organism-based; conditions: Human immunodeficiency virus 1, isolate 070; procedure, shortened: as §1
[22] = test system: Human immunodeficiency virus 1; assay: Antiviral activity against HIV1 isolate 200 harboring reverse transcriptase M41L/L210W/T215Y mutant gene by phenosense assay; format: functional, organism-based; conditions: Human immunodeficiency virus 1, isolate 200; procedure, shortened: as §1
[23] = test system: Human immunodeficiency virus 1; assay: Antiviral activity against HIV1 isolate 063 harboring reverse transcriptase M41L/D67N/K70R/M184V/L210W/T215Y/K219E mutant gene by phenosense assay relative to wild type; format: functional; procedure, shortened: as §1
[24] = test system: Human immunodeficiency virus 1; assay: Antiviral activity against HIV1 isolate 066 harboring reverse transcriptase 184V mutant gene by phenosense assay; format: functional, organism-based; conditions: Human immunodeficiency virus 1, isolate 066; procedure, shortened: as §1
[25] = test system: Human immunodeficiency virus 1; assay: Antiviral activity against HIV1 isolate 220 harboring reverse transcriptase K70E/M184V mutant gene by phenosense assay; format: functional, organism-based; conditions: Human immunodeficiency virus 1, isolate 220; procedure, shortened: as §2
[26] = test system: Human immunodeficiency virus 1; assay: Antiviral activity against HIV1 isolate 180 harboring reverse transcriptase K65R mutant gene obtained as site-directed mutant of NL4-3 by phenosense assay relative to wild type; format: functional; procedure, shortened: as §1
[27] = test system: Human immunodeficiency virus 1; assay: Antiviral activity against HIV1 isolate 206 harboring reverse transcriptase D67N/K70R mutant gene by phenosense assay relative to wild type; format: functional; procedure, shortened: as §2
[28] = test system: Human immunodeficiency virus 1; assay: Antiviral activity against HIV1 isolate 174 harboring reverse transcriptase M184V mutant gene obtained as site-directed mutant of NL4-3 by phenosense assay relative to wild type; format: functional; procedure, shortened: as §1
[29] = test system: Human immunodeficiency virus 1; assay: Antiviral activity against HIV1 isolate 203 harboring reverse transcriptase M41L/L210W/T215Y/M184V mutant gene by phenosense assay; format: functional, organism-based; conditions: Human immunodeficiency virus 1, isolate 203; procedure, shortened: as §2
[30] = test system: Human immunodeficiency virus 1; assay: Antiviral activity against HIV1 isolate 058 harboring reverse transcriptase M41L/D67N/K70R/L210W/T215F/K219Q mutant gene by phenosense assay; format: functional, organism-based; conditions: Human immunodeficiency virus 1, isolate 058; procedure, shortened: as §1
[31] = test system: Human immunodeficiency virus 1; assay: Antiviral activity against HIV1 isolate 194 harboring reverse transcriptase M41L/T215Y/M184V mutant gene by phenosense assay; format: functional, organism-based; conditions: Human immunodeficiency virus 1, isolate 194; procedure, shortened: as §1
[32] = test system: Human immunodeficiency virus 1; assay: Antiviral activity against HIV1 isolate 060 harboring reverse transcriptase M41L/D67N/K70R/L210W/T215Y/K219E mutant gene by phenosense assay relative to wild type; format: functional; procedure, shortened: as §1
[33] = test system: Human immunodeficiency virus 1; assay: Antiviral activity against HIV1 isolate 203 harboring reverse transcriptase M41L/L210W/T215Y/M184V mutant gene by phenosense assay relative to wild type; format: functional; procedure, shortened: as §2
[34] = test system: Human immunodeficiency virus 1; assay: Antiviral activity against HIV1 isolate 069 harboring reverse transcriptase D67E/T69SSG/V75M/M184V/L210W/T215Y mutant gene by phenosense assay relative to wild type; format: functional; procedure, shortened: as §1
[35] = test system: Human immunodeficiency virus 1; assay: Antiviral activity against HIV1 isolate 204 harboring reverse transcriptase M41L/L210W/T215Y/M184V mutant gene by phenosense assay; format: functional, organism-based; conditions: Human immunodeficiency virus 1, isolate 204; procedure, shortened: as §2
[36] = test system: Human immunodeficiency virus 1; assay: Antiviral activity against HIV1 isolate 067 harboring reverse transcriptase A62V/D67G/T69SVG/V75I/T215I mutant gene by phenosense assay; format: functional, organism-based; conditions: Human immunodeficiency virus 1, isolate 067; procedure, shortened: as §1

SMILES | fold change (FC) [1] | fold change (FC) [2] | fold change (FC) [3] | EC50 [4] [µM] | fold change (FC) [5] | EC50 [6] [µM] | fold change (FC) [7] | EC50 [8] [µM] | fold change (FC) [9] | fold change (FC) [10] | fold change (FC) [11] | EC50 [12] [µM] | EC50 [13] [µM] | fold change (FC) [14] | fold change (FC) [15] | EC50 [16] [µM] | EC50 [17] [µM] | fold change (FC) [18] | fold change (FC) [19] | fold change (FC) [20] | further results
Nc1nc(=O)n([C@@H]2CS[C@H](CO)O2)cc1F [EMTRICITABINE] | 5 | >88 | >88 | > 100 | >88 | > 100 | 30 | 11 | 3 | >88 | 2.3 | > 100 | 3.1 | >88 | 1.9 | 3.4 | 3.3 | >88 | >88 | 17 | EC50 [21]: 19 µM; EC50 [22]: 4.2 µM; fold change (FC) [23]: >88; EC50 [24]: > 100 µM; EC50 [25]: > 100 µM; fold change (FC) [26]: 11; fold change (FC) [27]: 2.9; fold change (FC) [28]: >88; EC50 [29]: > 100 µM; EC50 [30]: 5.7 µM; EC50 [31]: > 100 µM; fold change (FC) [32]: 6.9; fold change (FC) [33]: >88; fold change (FC) [34]: >88; EC50 [35]: > 100 µM; EC50 [36]: 30 µM
Nc1ccn([C@@H]2CS[C@H](CO)O2)c(=O)n1 [LAMIVUDINE] | 3.7 | >80 | >80 | > 300 | >80 | > 300 | 24 | 22 | 2.9 | >80 | 1.6 | > 300 | 7.6 | >80 | 1.6 | 11 | 8.1 | >80 | >80 | 19 | EC50 [21]: 71 µM; EC50 [22]: 10.3 µM; fold change (FC) [23]: >80; EC50 [24]: > 300 µM; EC50 [25]: > 300 µM; fold change (FC) [26]: 12; fold change (FC) [27]: 2.1; fold change (FC) [28]: >80; EC50 [29]: > 300 µM; EC50 [30]: 14 µM; EC50 [31]: > 300 µM; fold change (FC) [32]: 5.1; fold change (FC) [33]: >80; fold change (FC) [34]: >80; EC50 [35]: > 300 µM; EC50 [36]: 46 µM
C[C@H](Cn1cnc2c(N)ncnc21)OCP(=O)(O)O [TENOFOVIR ANHYDROUS] | 3.5 | 0.91 | 0.29 | 2 | 0.81 | 0.41 | 2.3 | 3.6 | 0.96 | 0.69 | 2.4 | 3.6 | 1.4 | 0.64 | 3 | 0.74 | 2 | 1.4 | 0.61 | 1.7 | EC50 [21]: 1.3 µM; EC50 [22]: 2.2 µM; fold change (FC) [23]: 2.2; EC50 [24]: 0.53 µM; EC50 [25]: 0.47 µM; fold change (FC) [26]: 2; fold change (FC) [27]: 2.6; fold change (FC) [28]: 0.54; EC50 [29]: 0.75 µM; EC50 [30]: 2.7 µM; EC50 [31]: 1 µM; fold change (FC) [32]: 4; fold change (FC) [33]: 0.97; fold change (FC) [34]: 4.7; EC50 [35]: 0.79 µM; EC50 [36]: 17 µM

Source: ChEMBL document CHEMBL1629690, “Development of hexadecyloxypropyl tenofovir (CMX157) for treatment of infection caused by wild-type and nucleoside/nucleotide-resistant HIV” (Antimicrob Agents Chemother, 2010)
